Series [1] relates to Mus musculus. In words: Neurotoxicity in Kunming mouse at 300 mg/kg, ip after 4 hrs by rotorod test. Also noted: dose 300 mg/kg, route intraperitoneal. The series is classed as toxicity, organism-based. Conditions: in vivo. In outline: (§1)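 Trained male Kunming mice were given ip doses of 30, 100 or 300 mg/kg, one to four per dose. They were placed on a 1 in. knurled rod rotating at 6 rpm, and examined at 0.5 h and 4.0 h. Neurotoxicity was inability to keep balance for at least 1 min in each of four trials. The value is the minimal dose giving toxicity in half or more of the mice.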
(In general: The rotarod test checks motor coordination on a turning rod.)

The subject of series [2] is Mus musculus. In words: Neurotoxicity in Kunming mouse at 300 mg/kg, ip after 0.5 hr by rotorod test. Conditions: in vivo. The series is classed as toxicity, organism-based. Also noted: dose 300 mg/kg, route intraperitoneal. In a few lines: as §1
Series [3] relates to Mus musculus. Put plainly: Anticonvulsant activity in Kunming mouse assessed as protection against maximal electroshock-induced seizures at 100 mg/kg, ip measured after 0.5 hr. The class given is functional, organism-based. Set-up: dose 100 mg/kg. In outline: (§2)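 Male Kunming mice (20 ± 2.0 g) were dosed ip at 30, 100 and 300 mg/kg as a suspension in 0.5% methylcellulose, one to four mice per dose. A 60-Hz, 50-mA current was applied through corneal electrodes for 0.25 s at 0.5 h and 4.0 h after dosing. Absence of hindlimb tonic extension counted as protection. The value is the minimal dose protecting half or more of the mice.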
Background: In the maximal electroshock model the usual endpoint is tonic extension of the hind limbs.

The test system of series [4] is Mus musculus. In words: Anticonvulsant activity in Kunming mouse assessed as protection against maximal electroshock-induced seizures at 300 mg/kg, ip measured after 4 hrs. Set-up: dose 300 mg/kg. The series is classed as functional, organism-based. In outline: as §2
Series [5] relates to Mus musculus. In words: Anticonvulsant activity in Kunming mouse assessed as protection against subcutaneous pentylenetetrazol-induced clonic seizures at 300 mg/kg, ip measured after 4 hrs. The series is classed as functional, organism-based. Set-up: dose 300 mg/kg. In outline:
(§3)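 Male Kunming mice (20 ± 2.0 g) received ip doses of 30, 100 or 300 mg/kg as a suspension in 0.5% methylcellulose, one to four mice per dose. Pentylenetetrazole in 0.9% saline was injected subcutaneously. Protection meant failure to show even a threshold seizure (a single clonic spasm lasting at least 5 s), read at 0.5 h and 4.0 h. Activity was scored as the minimal dose protecting half or more of the mice.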

Series [6] relates to Mus musculus. In words: Anticonvulsant activity in Kunming mouse assessed as protection against subcutaneous pentylenetetrazol-induced clonic seizures at 300 mg/kg, ip measured after 0.5 hrs. The series is classed as functional, organism-based. Also noted: dose 300 mg/kg. In a few lines: as §3
Series [7] relates to Mus musculus. Put plainly: Anticonvulsant activity in Kunming mouse assessed as protection against maximal electroshock-induced seizures at 300 mg/kg, ip measured after 0.5 hr. The series is classed as functional, organism-based. Set-up: dose 300 mg/kg. In outline:
as §2

Series [8] has as its system Mus musculus. Put plainly: Neurotoxicity in Kunming mouse at 100 mg/kg, ip after 0.5 hr by rotorod test. The class given is toxicity, organism-based. Also noted: dose 100 mg/kg, route intraperitoneal. Conditions: in vivo. In outline:
as §1

The subject of series [9] is Mus musculus. Put plainly: Anticonvulsant activity in ip dosed Kunming mouse assessed as protection against maximal electroshock-induced seizures. The series is classed as functional.
Series [10] relates to Mus musculus. In words: Anticonvulsant activity in ip dosed Kunming mouse assessed as protection against subcutaneous pentylenetetrazol-induced clonic seizures. The series is classed as functional.
In series [11] the test system is Mus musculus. In words: Anticonvulsant activity in Kunming mouse assessed as protection against maximal electroshock-induced seizures at 100 mg/kg, ip measured after 4 hrs. The class given is functional, organism-based. Also noted: dose 100 mg/kg. In outline: as §2
The test system of series [12] is Mus musculus. Put plainly: Anticonvulsant activity in Kunming mouse assessed as protection against maximal electroshock-induced seizures at 30 mg/kg, ip measured after 4 hrs. The class given is functional, organism-based. Also noted: dose 30 mg/kg. In a few lines: as §2
The test system of series [13] is Mus musculus. In words: Anticonvulsant activity in Kunming mouse assessed as protection against maximal electroshock-induced seizures at 30 mg/kg, ip measured after 0.5 hr. The series is classed as functional, organism-based. Set-up: dose 30 mg/kg. In a few lines:
as §2

For series [14], the system named is Mus musculus. In words: Protective index, ratio of TD50 for neurotoxicity in Kunming mouse to ED50 for protection against subcutaneous pentylenetetrazol-induced clonic seizures in Kunming mouse. The class given is functional.
The species entered for series [15] is Mus musculus. Put plainly: Protective index, ratio of TD50 for neurotoxicity in Kunming mouse to ED50 for protection against MES-induced seizures in Kunming mouse. The class given is functional.
A short description of series [16]: Neurotoxicity in ip dosed Kunming mouse measured 30 mins post compound administration by rotorod test. The series is classed as toxicity, organism-based. Conditions: in vivo.
Series [17] concerns Mus musculus. In words: Anticonvulsant activity in Kunming mouse assessed as protection against subcutaneous pentylenetetrazol-induced clonic seizures at 100 mg/kg, ip measured after 0.5 hrs. Also noted: dose 100 mg/kg. The series is classed as functional, organism-based. In outline:
as §3

The source made the active and inactive calls.

In the case of `CCOC(=O)C1(NC(=O)NNC(=O)c2ccc(C)cc2)CC1(C)C` (configuration not stated), the Activity entry in [1] was “Toxic”; in [2] it was “Non-toxic”. For the same molecule, the outcome in series [3] and in series [5] was Active. The outcome in series [4] and in [6] was inactive.

Regarding `CCOC(=O)C1(NC(=O)NNC(=O)c2ccco2)CC1(C)C` (configuration not stated), the Activity result in series [1] and in series [8] was “Toxic” each time. The result in [7], in series [5] and in series [6] was inactive. Further, the outcome in [4] was Active.

`CCOC(=O)C1(NC(=O)NNC(=O)c2cccnc2)CC1(C)C` (configuration not stated): the Activity result in series [1] and in [8] was “Toxic” throughout. Further, the result in series [7], in series [4] and in series [6] was inactive. Further, in series [5], the outcome was Active.

In the case of `CCOC(=O)C1(NC(=O)NNC(=O)c2ccc(C(C)(C)C)cc2)CC1(C)C` (configuration not stated), the Activity result was “Toxic” in [1] and “Non-toxic” in series [2]. The result in [3] and in series [6] was Active. Further, the outcome in series [4] and in series [5] was inactive.

As a reminder, the ED50 is the dose at which the effect has come halfway, by size or by number of responders. On to `NC(=O)N1c2ccccc2C=Cc2ccccc21` [CARBAMAZEPINE], for which the ED50 in series [9] was 8.8 mg/kg; in [10], over 100 mg/kg.

On to `CCCC(CCC)C(=O)O` [VALPROIC ACID], for which the median effective dose (ED50) in series [10] amounted to 149 mg/kg.

For `CCOC(=O)C1(NC(=O)NNC(=O)c2cccs2)CC1(C)C` (configuration not stated), the Activity result in [1] and in [8] was “Toxic” each time. In series [7], the outcome was inactive. For the same molecule, the result in [11], in series [5] and in series [6] was Active.

`CCOC(=O)C1(NC(=O)NNC(=O)c2ccc(F)cc2)CC1(C)C` (configuration not stated): the Activity entry in series [1] and in series [2] was “Non-toxic” in each case. For the same molecule, the outcome in series [3], in series [4] and in series [6] was Active. Moreover, the result in series [5] was inactive.

Consider `CCOC(=O)C1(NC(=O)NNC(=O)c2ccccc2Br)CC1(C)C` (configuration not stated), for which the Activity entry in series [1] and in [2] was “Non-toxic” each time. The outcome in series [7], in series [12], in [5] and in series [6] was Active.

Take `CCOC(=O)C1(NC(=O)NNC(=O)c2ccccc2Cl)CC1(C)C` (configuration not stated): the Activity entry in series [1] was “Toxic”; in series [2], “Non-toxic”. The outcome in series [3], in [4] and in series [6] was Active. Besides, in series [5], the outcome was inactive.

Regarding `CCOC(=O)C1(NC(=O)NNC(=O)c2cccc(C)c2)CC1(C)C` (configuration not stated), the Activity entry in [1] and in series [2] was “Non-toxic” throughout. Moreover, the outcome in series [3] was Active. For the same molecule, the result in series [4], in series [5] and in series [6] was inactive.

Regarding `CCOC(=O)C1(NC(=O)NNC(=O)c2ccc(N(C)C)cc2)CC1(C)C` (configuration not stated), the Activity result in series [1] was “Toxic”; in [2], “Non-toxic”. The result in [7] and in [4] was Active. Moreover, the outcome in [5] and in series [6] was inactive.

As for `CCOC(=O)C1(NC(=O)NNC(=O)c2ccncc2)CC1(C)C` (configuration not stated), the Activity entry in series [1] and in series [8] was “Toxic” throughout. Also, the outcome in series [7], in series [5] and in [6] was inactive. Besides, in series [4], the outcome was Active.

The TD50 is the 50% point of the dose-response relation for the toxic effect studied. A higher TD50 goes with harm only at a large dose. On to `CCOC(=O)C1(NC(=O)NNC(=O)c2ccc(Cl)cc2)CC1(C)C` (configuration not stated), for which the Activity entry in series [1] is “Toxic”; in series [2], “Non-toxic”. In addition, the outcome in [13], in [4] and in series [5] was Active. For the same molecule, the ED50 was 20.1 mg/kg in [9] and 335 mg/kg in series [10]. The “Ratio TD50/ED50” value in [14] stood at 1.1; in series [15], 19. Also, the TD50 at 0.5 h in [16] worked out at 382 mg/kg. In addition, the outcome in series [6] was inactive.

As for `CCOC(=O)C1(NC(=O)NNC(=O)c2ccccc2C)CC1(C)C` (configuration not stated), the Activity result in series [1] and in [2] was “Non-toxic” throughout. For the same molecule, the outcome in series [3], in [17] and in series [11] was Active. For the same molecule, the outcome in series [5] was inactive.

`CCOC(=O)C1(NC(=O)NNC(=O)c2ccccc2F)CC1(C)C` (configuration not stated): the Activity result in series [1] is on record as “Toxic”; in [2], “Non-toxic”. In addition, in series [7], the outcome was Active. For the same molecule, the outcome in series [4], in [5] and in [6] was inactive.

With `CCOC(=O)C1(NC(=O)NNC(=O)c2ccccc2)CC1(C)C` (configuration not stated), the Activity result in [1] is given as “Non-toxic”; in series [2], “Toxic”. In addition, the outcome in [7] and in series [6] was Active. Also, the result in [4] and in series [5] was inactive.

For `CCOC(=O)C1(NC(=O)NNC(=O)c2cc(OC)c(OC)c(OC)c2)CC1(C)C` (configuration not stated), the Activity entry in series [1] was “Non-toxic”; in [2], “Toxic”. For the same molecule, the outcome in series [7] and in [4] was Active. For the same molecule, the result in [5] and in series [6] was inactive.

Regarding `CCOC(=O)C1(NC(=O)NNC(=O)c2ccc(CC)cc2)CC1(C)C` (configuration not stated), the Activity result in series [1] and in series [2] was “Non-toxic” in each case. Further, the result in [7], in [4] and in series [6] was Active. Further, in [5], the result was inactive.

As to `CCC1(c2ccccc2)C(=O)NC(=O)NC1=O` [PHENOBARBITAL], the 50% effective dose (ED50) in series [9] was determined as 21.8 mg/kg; in [10] it was 13.2 mg/kg.

In the case of `CCOC(=O)C1(NC(=O)NNC(=O)c2ccc(Br)cc2)CC1(C)C` (configuration not stated), the results for the Activity entry in series [1] and in [2] were “Toxic” and “Non-toxic”, respectively. In series [3], the result was Active. Besides, the outcome in series [4], in [5] and in [6] was inactive.

With `CCC1(C)CC(=O)NC1=O` (configuration not stated) [ETHOSUXIMIDE], the Activity entry in series [1] and in series [2] was “Non-toxic” each time. The result in series [7] and in [4] was inactive. Also, the result in series [17] and in [5] was Active.

Regarding `CCOC(=O)C1(NC(=O)NNC(=O)c2ccc(OC)c(OC)c2)CC1(C)C` (configuration not stated), the Activity result in [1] was “Toxic”; in series [2] it was “Non-toxic”. The outcome in [7] and in series [4] was Active. The outcome in [5] and in series [6] was inactive.

As for `CCOC(=O)C1(NC(=O)NNC(=O)c2ccc(OC)cc2)CC1(C)C` (configuration not stated), the Activity result in series [1] and in series [2] was “Non-toxic” in each case. Moreover, the outcome in series [7], in series [4] and in [17] was Active. In series [5], the result was inactive.

`CCOC(=O)C1(NC(=O)NNC(=O)c2ccc([N+](=O)[O-])cc2)CC1(C)C` (configuration not stated): the Activity result in series [1] was “Toxic”; in [2] it was “Non-toxic”. In addition, the outcome in series [3] was Active. Moreover, the outcome in series [4], in series [5] and in series [6] was inactive.

(Values after ChEMBL document CHEMBL2040803, “Synthesis and anticonvulsant activity of ethyl 1-(2-arylhydrazinecarboxamido)-2,2-dimethylcyclopropanecarboxylate derivatives” (Eur J Med Chem, 2012).)
